Activity calls are given as the source filed them. The rule behind the calls is not given here.
Assays:
[1] = test system: HCT-116; test: Cytotoxicity against human HCT116 cells expressing p53 assessed as reduction in cell viability at 50 uM from 24 to 48 hrs by MTT assay; type: functional, cell-based
Procedure, shortened: (§1)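 p53-positive HCT116 cells kept in McCoy's 5A with 10% FCS at 37 °C and 5% CO2. Seeded at 1 x 10^4 per well and incubated overnight. Treated at 12.5–200 µM, DMSO-dissolved, for 8, 24 or 48 h, with 0.05% DMSO control. MTT (5 mg/ml) added for the final 1 h at 37 °C. Formazan dissolved in SDS/DMSO/acetic acid and absorbance read at 595 nm. Means ± SD, n = 3.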

[2] = target: T1, M-phase inducer phosphatase 3 (Homo sapiens) (UniProt P30307); test: Inhibition of recombinant human GST-tagged cdc25C phosphatase activity using 3-O-methyl fluorescein phosphate at 100 uM
T1 sequence (whole entry): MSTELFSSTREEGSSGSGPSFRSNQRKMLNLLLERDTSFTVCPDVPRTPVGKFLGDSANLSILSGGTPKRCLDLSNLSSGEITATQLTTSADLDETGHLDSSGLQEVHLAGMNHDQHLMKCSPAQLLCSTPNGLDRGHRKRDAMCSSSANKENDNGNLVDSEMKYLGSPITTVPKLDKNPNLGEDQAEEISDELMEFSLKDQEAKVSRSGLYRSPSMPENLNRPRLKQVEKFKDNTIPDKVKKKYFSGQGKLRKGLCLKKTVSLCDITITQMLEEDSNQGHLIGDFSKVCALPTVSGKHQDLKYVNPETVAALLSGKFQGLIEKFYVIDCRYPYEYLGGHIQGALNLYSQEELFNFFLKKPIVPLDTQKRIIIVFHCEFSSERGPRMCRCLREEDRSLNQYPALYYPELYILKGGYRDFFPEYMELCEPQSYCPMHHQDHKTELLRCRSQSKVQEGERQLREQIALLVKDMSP
Procedure, shortened: (§2)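 Test concentration 100 µM. Fluorescence (ex 475 / em 510 nm) read every 20 min for 2 h at 30 °C. Residual activity expressed relative to DMSO set at 100%.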

[3] = target: T2, M-phase inducer phosphatase 1 (Homo sapiens) (UniProt P30304); test: Inhibition of recombinant human GST-tagged cdc25A phosphatase activity using 3-O-methyl fluorescein phosphate at 100 uM; procedure, shortened: as §2
T2 sequence (whole entry): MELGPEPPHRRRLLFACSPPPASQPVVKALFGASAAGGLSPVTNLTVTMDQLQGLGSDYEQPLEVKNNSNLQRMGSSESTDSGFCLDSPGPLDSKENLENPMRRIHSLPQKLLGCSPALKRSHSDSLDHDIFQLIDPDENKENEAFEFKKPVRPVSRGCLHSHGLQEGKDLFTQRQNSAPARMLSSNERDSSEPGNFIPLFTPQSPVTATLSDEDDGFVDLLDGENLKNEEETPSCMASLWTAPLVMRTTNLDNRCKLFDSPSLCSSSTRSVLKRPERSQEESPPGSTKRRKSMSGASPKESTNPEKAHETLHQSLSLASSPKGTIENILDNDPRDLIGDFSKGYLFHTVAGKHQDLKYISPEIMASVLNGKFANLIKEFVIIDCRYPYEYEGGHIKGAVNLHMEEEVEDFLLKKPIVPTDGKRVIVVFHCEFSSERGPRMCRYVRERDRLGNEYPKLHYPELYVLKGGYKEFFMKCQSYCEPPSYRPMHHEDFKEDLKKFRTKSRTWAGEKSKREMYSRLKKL

[4] = test system: LNCaP; test: Induction of apoptosis in human LNCAP cells assessed as increase in caspase 3/7 activation at 20 ug/ml after 24 hrs by Western blotting; type: functional, cell-based
Procedure, shortened: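 LNCaP cells grown in RPMI 1640 with 10% FCS, then treated with 20 µg/ml doxorubicin (water stock) for 24 h or left untreated. Lysates run on 12.5% SDS-PAGE and probed for full-length and cleaved caspase 3.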

[5] = test system: HCT-116; test: Induction of apoptosis in human HCT116 cells assessed as PARP cleavage at 50 uM from 24 to 48 hrs by Western blotting; type: functional, cell-based
Procedure, shortened: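 HCT116 cells (McCoy's 5A, 10% FCS, 37 °C, 5% CO2) exposed to 50 µM compound (DMSO stock; 0.05% DMSO control) for 24, 48 and 72 h. Total extract in RIPA buffer with protease inhibitors, 75 µg protein run on 7.5% SDS-PAGE, blotted to PVDF. Anti-PARP 1:1000 overnight at 4 °C. 116 kDa full-length and 89 kDa cleaved bands scored. Nucleolin as loading control.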

[6] = test system: HCT-116; test: Induction of apoptosis in human HCT116 cells assessed as increase in gammaH2AX level at 50 uM from 24 to 72 hrs by Western blotting; type: functional, cell-based
[7] = test system: HCT-116; test: Induction of apoptosis in human HCT116 cells assessed as PARP cleavage at 50 uM from 24 to 72 hrs by Western blotting; type: functional, cell-based
Procedure, shortened: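 HCT116 cells exposed to 50 µM for 24, 48 and 72 h, with 0.05% DMSO control. RIPA lysates (75 µg) run on 7.5% SDS-PAGE and transferred to PVDF. Anti-PARP blot, with nucleolin as loading control. Cleavage read as the 116 kDa band converting to 89 kDa.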

[8] = test system: HCT-116; test: Cytotoxicity against human HCT116 cells expressing p53 assessed as reduction in cell viability at 100 to 200 uM after 24 hrs by MTT assay; type: functional, cell-based; procedure, shortened: as §1
[9] = test system: HCT-116; test: Cytotoxicity against human HCT116 cells expressing p53 assessed as reduction in cell viability at 50 uM by MTT assay; type: functional, cell-based; conditions: TDE = time-dependent effect; procedure, shortened: as §1
[10] = test system: HCT-116; test: Cytotoxicity against human HCT116 cells expressing p53 assessed as cell viability at 50 uM after 48 hrs by MTT assay; type: functional; conditions: HCT-116, 48 h, read-out: Activity; procedure, shortened: as §1
[11] = test system: HCT-116; test: Cytotoxicity against human HCT116 cells expressing p53 assessed as reduction in cell viability after 24 hrs by MTT assay; type: functional, cell-based; procedure, shortened: as §1
[12] = test system: HCT-116; test: Induction of apoptosis in human HCT116 cells assessed as increase in p53 level at 50 uM from 8 to 48 hrs by Western blotting; type: functional, cell-based
Procedure, shortened: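 HCT116 cells exposed to 50 µM for 8, 24 and 48 h, with 0.05% DMSO control. Lysates run on SDS-PAGE and blotted with anti-p53 (DO-1) at 1:1000 for 1 h at room temperature. GAPDH used as loading control.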

[13] = test system: HCT-116; test: Cytotoxicity against human HCT116 cells expressing p53 assessed as reduction in cell viability at 25 uM after 24 hrs by MTT assay; type: functional; procedure, shortened: as §1
[14] = test system: HCT-116; test: Cytotoxicity against human HCT116 cells expressing p53 assessed as reduction in cell viability at 50 uM after 24 hrs by MTT assay; type: functional; procedure, shortened: as §1
[15] = test system: HCT-116; test: Cell cycle arrest in human HCT116 cells assessed as accumulation at G1 phase at 25 uM after 24 hrs using propidium iodide staining by cytofluorometry (reference value: 62.34%); type: functional
[16] = test system: HCT-116; test: Induction of apoptosis in human HCT116 cells assessed as increase in caspase 3/7 activation at 50 uM from 24 to 48 hrs by Western blotting; type: functional, cell-based
Procedure, shortened: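 HCT116 cells treated with 0 or 50 µM for 24 and 48 h. Lysed on ice in Tris/MgCl2/NP-40/DTT buffer. Separated on 12.5% SDS-PAGE and probed with caspase 3 antibody for full-length protein and cleavage products. Representative of at least 3 blots.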

[17] = test system: HCT-116; test: Cell cycle arrest in human HCT116 cells assessed as accumulation at G1 phase at 50 uM after 24 hrs using propidium iodide staining by cytofluorometry (reference value: 62.34%); type: functional
[18] = test system: HCT-116; test: Cell cycle arrest in human HCT116 cells assessed as accumulation at S phase at 50 uM after 24 hrs using propidium iodide staining by cytofluorometry (reference value: 4.91%); type: functional
[19] = test system: HCT-116; test: Cell cycle arrest in human HCT116 cells assessed as accumulation at subG1 phase at 25 uM after 24 hrs using propidium iodide staining by cytofluorometry (reference value: 1.8%); type: functional
[20] = test system: HCT-116; test: Induction of apoptosis in NAC treated human HCT116 cells assessed as PARP cleavage at 50 uM treated 0.5 hrs before NAC challenge measured after 24 to 72 hrs by Western blotting; type: functional, cell-based
Procedure, shortened: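 HCT116 cells pretreated with 5 mM NAC (water stock) for 0.5 h, then exposed to 50 µM for 24, 48 and 72 h. Cells lysed in RIPA with protease inhibitors. 75 µg protein run on 7.5% SDS-PAGE and blotted to PVDF. PARP probed at 1:1000 overnight at 4 °C. Nucleolin or GAPDH used as loading control.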

[21] = test system: HCT-116; test: Cell cycle arrest in human HCT116 cells assessed as accumulation at G2/M phase at 50 uM after 24 hrs using propidium iodide staining by cytofluorometry (reference value: 23.45%); type: functional
[22] = test system: HCT-116; test: Cell cycle arrest in human HCT116 cells assessed as accumulation at subG1 phase at 50 uM after 24 hrs using propidium iodide staining by cytofluorometry (reference value: 1.8%); type: functional
[23] = test system: HCT-116; test: Cell cycle arrest in human HCT116 cells assessed as accumulation at G2/M phase at 25 uM after 24 hrs using propidium iodide staining by cytofluorometry (reference value: 23.45%); type: functional
[24] = test system: HCT-116; test: Induction of apoptosis in human HCT116 cells assessed as increase in bax level by Western blotting; type: functional, cell-based; conditions: TDE = time-dependent effect
Procedure, shortened: (§3)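 HCT116 cells left untreated or exposed for 0.5–24 h. 50 µg protein separated on 12.5% SDS-PAGE and transferred to PVDF. bcl-2, bax or cytochrome c antibodies applied at 1:1000 overnight at 4 °C, with GAPDH loading control. For cytochrome c, cytosolic extracts were made by snap-freezing PBS-resuspended cells and clearing at 12500×g.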

[25] = test system: HCT-116; test: Induction of apoptosis in human HCT116 cells assessed as decrease in cdc25C level at 50 uM by Western blotting; type: functional, cell-based; conditions: TDE = time-dependent effect
[26] = test system: HCT-116; test: Induction of apoptosis in human HCT116 cells assessed as increase in release of cytochrome C into cytosol by Western blotting; type: functional, cell-based; procedure, shortened: as §3
[27] = test system: HCT-116; test: Induction of apoptosis in human HCT116 cells assessed as decrease in bcl-2 level by Western blotting; type: functional, cell-based; conditions: TDE = time-dependent effect; procedure, shortened: as §3
[28] = test system: HCT-116; test: Cell cycle arrest in human HCT116 cells assessed as accumulation at S phase at 25 uM after 24 hrs using propidium iodide staining by cytofluorometry (reference value: 4.91%); type: functional

Q: For C=CCSSSSCC=C, which Activity [1] is on record?
A: Active

Q: Which inhibition [2] does the source give for COc1cc(N(C)C)cc(CN(C)CCc2ccc([N+](=O)[O-])cc2)c1O here?
A: Active

Q: And the inhibition [3]?
A: Active

Q: With COc1cccc2c1C(=O)c1c(O)c3c(c(O)c1C2=O)C[C@@](O)(C(=O)CO)C[C@@H]3O[C@H]1C[C@H](N)[C@H](O)[C@H](C)O1 as the molecule, how does the Activity [4] read?
A: Active

Q: With C=CCSSCC=C as the molecule, how does the Activity [5] read?
A: Active

Q: And the Activity [1]?
A: Active

Q: What does the source list for COc1ccc2c(CSSCc3cc(=O)oc4cc(OC)ccc34)cc(=O)oc2c1?
A: Activity [6]: Active; Activity [5]: Active; Activity [7]: Active; Activity [8]: Active; Activity [9]: tde; viability at 50 µM [10]: 20%; inhibition [2]: Active; Activity [1]: Active; Activity [11]: Dose-dependent effect; Activity [12]: Active; Activity [13]: 30%; inhibition [3]: Active; Activity [14]: 50%

Q: For COc1ccc2c(CSSSCc3cc(=O)oc4cc(OC)ccc34)cc(=O)oc2c1, which Activity [6] is on record?
A: Active

Q: What about the Activity [7] of the same molecule?
A: Active

Q: What about the Activity [15] of the same molecule?
A: 14.33%

Q: What about the Activity [8] of the same molecule?
A: Active

Q: What about the Activity [16] of the same molecule?
A: Active

Q: And the Activity [17]?
A: 13.59%

Q: And the Activity [18]?
A: 3.9%

Q: What about the Activity [9] of the same molecule?
A: tde

Q: And the viability at 50 µM [10]?
A: 20%

Q: And the Activity [19]?
A: 12.28%

Q: And the Activity [20]?
A: inactive

Q: And the inhibition [2]?
A: Active

Q: What about the Activity [21] of the same molecule?
A: 63.19%

Q: And the Activity [22]?
A: 10.43%

Q: What about the Activity [23] of the same molecule?
A: 66.07%

Q: And the Activity [24]?
A: tde

Q: What about the Activity [25] of the same molecule?
A: tde

Q: What about the Activity [11] of the same molecule?
A: Dose-dependent effect

Q: And the Activity [12]?
A: Active

Q: What about the Activity [13] of the same molecule?
A: 22%

Q: And the inhibition [3]?
A: Active

Q: What about the Activity [14] of the same molecule?
A: 50%

Q: What about the Activity [26] of the same molecule?
A: Active

Q: What about the Activity [27] of the same molecule?
A: tde

Q: What about the Activity [28] of the same molecule?
A: 4.61%

— ChEMBL document CHEMBL1944542, “Coumarin polysulfides inhibit cell growth and induce apoptosis in HCT116 colon cancer cells” (2012)
